Compounds with a hit are over-represented: about 2.3% of the library has one in this group of screens.
DNA FID counter: compounds displacing fluorescent DNA intercalator, primary screen, artefact control for HCV NS3 helicase inhibitor project, biochemical, FID fluorescence. DNA fluorescent intercalator displacement. inhibition, % at 7.9 µM. 0.17% of 290,000 active. AID 1845, 2009; in the data active means inhibition above about 37%;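 further: 0% = vehicle and 100% = reference compound; higher means more ethidium bromide displaced from hairpin DNA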
TRPC6 activator: mouse TRPC6 channel activators, primary screen, cell-based, HEK293, membrane potential dye. Short transient receptor potential channel 6 (Mus musculus), Q61143. HEK293-TRPC6 membrane potential dye fluorescence; stronger effect = higher value. B-score at 10 µM. 0.13% of 310,000 active. AID 2550, 2010;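 active means B-score of the integrated fluorescence ratio above library mean plus 3 SD, and starting fluorescence ratio within library mean plus 5 SD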;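 further: higher score means more depolarization so channel activation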
Target sequence (Q61143 whole entry, looked up): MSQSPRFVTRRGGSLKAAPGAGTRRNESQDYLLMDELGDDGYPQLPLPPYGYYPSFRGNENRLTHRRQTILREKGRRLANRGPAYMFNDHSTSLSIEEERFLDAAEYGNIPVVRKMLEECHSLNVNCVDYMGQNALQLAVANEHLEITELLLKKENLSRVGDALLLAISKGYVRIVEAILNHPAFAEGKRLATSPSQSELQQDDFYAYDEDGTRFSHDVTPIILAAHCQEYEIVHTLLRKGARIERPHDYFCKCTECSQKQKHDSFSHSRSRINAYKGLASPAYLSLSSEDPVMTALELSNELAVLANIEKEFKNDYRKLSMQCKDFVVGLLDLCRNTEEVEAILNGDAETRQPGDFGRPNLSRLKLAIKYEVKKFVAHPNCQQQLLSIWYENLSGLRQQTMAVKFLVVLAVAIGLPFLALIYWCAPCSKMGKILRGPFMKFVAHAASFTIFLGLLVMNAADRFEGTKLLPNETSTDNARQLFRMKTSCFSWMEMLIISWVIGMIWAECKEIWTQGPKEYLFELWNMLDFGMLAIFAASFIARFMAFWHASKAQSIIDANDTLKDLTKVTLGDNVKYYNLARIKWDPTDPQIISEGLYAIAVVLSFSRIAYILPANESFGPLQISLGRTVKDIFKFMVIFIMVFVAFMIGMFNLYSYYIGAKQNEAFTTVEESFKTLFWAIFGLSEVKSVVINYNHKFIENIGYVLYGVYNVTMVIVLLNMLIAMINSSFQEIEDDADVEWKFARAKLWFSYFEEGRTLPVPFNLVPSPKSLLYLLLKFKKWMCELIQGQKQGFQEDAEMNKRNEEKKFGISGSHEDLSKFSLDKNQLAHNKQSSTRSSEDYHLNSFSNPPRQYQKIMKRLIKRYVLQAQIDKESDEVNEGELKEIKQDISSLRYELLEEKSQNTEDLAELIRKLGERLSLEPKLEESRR
TRPC4 PAM: positive allosteric modulators of TRPC4, primary screen, cell-based, mouse TRPC4beta, HEK293 mu-opioid, Fluo-4 calcium; DAMGO EC20, Fluo-4 Ca2+ flux; stronger effect = higher value; B-score at 10 µM; 0.42% of 310,000 active; AID 2227, 2009;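 active means B-score of calcium response area above 5 SD of library B-scores, with initial fluorescence ratio within 5 SD of library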;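 further: B-score of integrated fluorescence ratio over time as area under calcium response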
TRPC4 block: inhibitors of mouse TRPC4 channel, primary screen, Fluo4 calcium, HEK293 TRPC4beta/mu-opioid cells; Short transient receptor potential channel 4 (Mus musculus), Q9QUQ5; DAMGO-evoked Fluo4 calcium flux; stronger effect = lower value; B-score at 10 µM; 0.39% of 300,000 active; AID 2247, 2010;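 active means B-score over 3 SD under the library average, no early fluorescence shift, positive overall ratio signal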
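Signal: kinetic Fluo4 fluorescence imaging of calcium influx. Material: stable TRPC4beta/mu-opioid receptor HEK293 cells. Probe or stimulus: DAMGO in two steps, submaximal then maximal.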
TRPC6 inhibitor: mouse TRPC6 channel inhibitors, primary screen, cell-based, HEK293, membrane potential dye; 1.1% of 310,000 active; B-score at 10 µM; Short transient receptor potential channel 6 (Mus musculus), Q61143; ACh-evoked depolarization; stronger effect = lower value;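 active means B-score under library mean minus 3 SD, initial fluorescence not abnormally high, positive integrated signal ratio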;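 further: B-score derived from integrated fluorescence ratio over the kinetic read; more negative B-score means stronger inhibition of depolarization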
TRPC4 act: activators of mouse TRPC4 channel, primary screen, Fluo4 calcium, HEK293 TRPC4beta/mu-opioid cells; Fluo4 calcium fluorescence; stronger effect = higher value; 0.49% of 310,000 active; B-score at 10 µM;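 active means B-score above 5 SD of library B-scores, and initial fluorescence ratio not above library mean plus 5 SD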;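 further: positive B-score marks a calcium rise read as TRPC4 activation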
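system = HEK293 cells stably co-expressing mouse TRPC4beta and mu-opioid receptor | schedule = Fluo4 dye loading 45 min at room temperature, 110 s recording | measure = B-scored integrated calcium fluorescence ratio | signal = Fluo4 calcium-sensitive dye fluorescence, kinetic, 1 Hz baseline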
TRPC4 spec 2: second selectivity test of TRPC6 inhibitors: effect on mouse TRPC4. shares compounds with TRPC6 inhibitor. HEK293 TRPC4/MOR, membrane potential dye fluorescence; channel activated by saturating DAMGO dose. inhibition, % at 10 µM. 42% of 920 active. AID 2776;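 active means compounds whose fluorescence signal differed from control wells by over 3 SD, either direction, in both duplicate plates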
TRPC4 spec: mouse TRPC4 modulation by TRPC6 hits, confirmation, selectivity assay for TRPC6 inhibitor project, cell-based, HEK293 TRPC4/mu-opioid, membrane potential dye | shares compounds with TRPC6 inhibitor | membrane potential fluorescence | activity change, negative = inhibition, % at 10 µM | 61% of 920 active | AID 2777, 2010;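 active means rise or fall in signal beyond 3 SD of buffer-only wells in both replicate plates, either sign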;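 further: integrated kinetic ratio of fluorescence range over baseline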
HEK293 MPD ctr 2-1: nonspecific membrane potential effects, parental HEK293, confirmation, counter-screen for TRPC6 inhibitor project, cell-based, second counter screen; shares compounds with TRPC6 inhibitor; parental HEK293 membrane potential dye fluorescence; maximal acetylcholine challenge after compound addition; signal change vs control, % at 10 µM; 31% of 920 active;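 active means membrane potential signal moving either way by over 3 SD of the maximum-effect control, in both duplicate plates, meaning non-specific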
HEK293 MPD ctr-1: membrane potential modulation in parental HEK293, confirmation, counter-screen for TRPC6 inhibitor project, cell-based | membrane potential signal change, % at 10 µM | shares compounds with TRPC6 inhibitor | 60% of 920 active | parental HEK293 membrane potential dye fluorescence;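 active means membrane potential signal shifting up or down by more than 3 SD of buffer-only wells, on both duplicate plates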
HEK293 MPD ctr-2: parental HEK293 membrane potential modulation, confirmation, counter-screen for TRPC6 modulator project, cell-based | 51% of 2,400 active | membrane potential signal change, % at 10 µM | shares compounds with TRPC6 inhibitor | membrane potential dye fluorescence | AID 488924, 2010;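 active means membrane potential signal moves up or down beyond 5 SD from buffer-only wells, on both duplicate plates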
HEK293 MPD ctr 2-2: parental HEK293 nonspecific activity of TRPC6 modulators, second screen; 14% of 2,400 active; membrane potential dye fluorescence; after compound, maximal acetylcholine stimulation; inhibition, % at 10 µM; shares compounds with TRPC6 inhibitor;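 active means membrane potential signal drops by more than 5 SD from the mean control signal, in both duplicate plates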;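 further: plate controls were acetylcholine ECmax control wells for no effect and buffer only wells for full effect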
TRPC4/MOR mod: TRPC4 modulation by TRPC6 hit compounds, confirmation, selectivity assay for TRPC6 modulator project, cell-based, HEK293 TRPC4/mu-opioid, membrane potential dye, mouse. shares compounds with TRPC6 inhibitor. membrane potential fluorescence. percent change from control (negative = decrease, positive = increase), % at 10 µM. 69% of 2,400 active;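 active means membrane potential signal moved up or down beyond 5 SD of buffer control wells, in both duplicate plates, actives on both sides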;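 further: plate controls were assay buffer wells for no effect and DAMGO maximal-effect wells for full effect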
TRPC4/MOR inh 2: second check of whether TRPC6 modulators also affect mouse TRPC4 | shares compounds with TRPC6 inhibitor | HEK293 TRPC4/mu-opioid, membrane potential dye fluorescence; stimulated with maximal-effect DAMGO | inhibition, % at 10 µM | 55% of 2,400 active;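 active means drop in membrane potential signal beyond 5 SD of the control wells in both duplicate plates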;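 further: TRPC4 counter screen for TRPC6 hits run under conditions tuned for TRPC6 not TRPC4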
TRPC6 block conf: mouse TRPC6 channel inhibitors, confirmation, HEK293 cells, membrane potential dye, duplicate; shares compounds with TRPC6 inhibitor; ACh-evoked depolarization; inhibition, % at 10 µM; 43% of 3,300 active;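 active means fluorescence ratio falls more than 5 SD below the full-stimulation control mean, in both duplicate runs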;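 further: integrated fluorescence ratio of peak minus minimum over baseline after agonist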
TRPC6 act conf: mouse TRPC6 channel activators, confirmation, HEK293 cells, membrane potential dye, duplicate | 11% of 2,800 active | shares compounds with TRPC6 inhibitor | AID 488961, 2010 | HEK293-TRPC6 membrane potential dye fluorescence, FDSS | activation, % at 10 µM;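 active means ratio signal rise beyond 5 SD above unstimulated control wells' mean, seen in both duplicate runs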;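 further: plate controls were buffer EC0 wells for no effect and acetylcholine ECmax response for full effect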
Active calls of the source: *; i = inactive; . = no result shown.

SMILES | DNA FID counter | TRPC6 activator | TRPC4 PAM | TRPC4 block | TRPC6 inhibitor | TRPC4 act | others
O=C(COC(=O)c1cc[n+]([O-])cc1)Nc1ccc(Cl)cc1[N+](=O)[O-] | 8 | i | i | i | -6* | i | HEK293 MPD ctr-2=-168%*;HEK293 MPD ctr 2-2=i;TRPC4/MOR mod=-36%*;TRPC4/MOR inh 2=i;TRPC6 block conf=i;TRPC6 act conf=i
FC(F)(F)c1ccc2c(c1)n(Cc1ccccc1)c1[n+]2CCCCC1 | 12 | i | i | i | -5.1* | i | HEK293 MPD ctr-2=i;HEK293 MPD ctr 2-2=i;TRPC4/MOR mod=i;TRPC4/MOR inh 2=i;TRPC6 block conf=i;TRPC6 act conf=i
Cc1ccn2c(=O)c(C(=O)NCCCN3CCCC3=O)c(O)nc2c1 | -9 | i | i | i | -5.5* | i | HEK293 MPD ctr-2=-316%*;HEK293 MPD ctr 2-2=i;TRPC4/MOR mod=-45%*;TRPC4/MOR inh 2=i;TRPC6 block conf=i;TRPC6 act conf=i
CCn1cc(S(=O)(=O)Nc2cc(C)ccc2F)cn1 | -11 | i | i | i | i | i
Cc1cccc(-c2cc3nc(C)c(C)c(NCCCn4ccnc4)n3n2)c1 | 20 | i | i | i | -7.4* | i | TRPC4 spec 2=58%*;TRPC4 spec=-18%*;HEK293 MPD ctr 2-1=i;HEK293 MPD ctr-1=i;TRPC6 block conf=76%*;TRPC6 act conf=i
Cc1ccc(C(O)(CCN2CCCCC2)c2ccccc2)cc1 (configuration not stated) | -2 | i | i | i | -7.1* | i | TRPC4 spec 2=i;TRPC4 spec=14%*;HEK293 MPD ctr 2-1=i;HEK293 MPD ctr-1=13%*;TRPC6 block conf=62%*
O=C(Cn1c2[n+](c3ccc(C(F)(F)F)cc31)CCCCC2)Nc1ccccc1 | 21 | i | i | i | i | i
CCC[N+]1(CC#CCC(c2ccccc2)c2ccccc2)CCCCC1 | 11 | i | i | i | -5.2* | i | HEK293 MPD ctr-2=i;HEK293 MPD ctr 2-2=i;TRPC4/MOR mod=12%*;TRPC4/MOR inh 2=i;TRPC6 block conf=42%*;TRPC6 act conf=i
O=C(OCC(=O)N1CCCC1=O)C1CCN(S(=O)(=O)c2c(Cl)cccc2Cl)CC1 | -31 | i | i | i | i | i
O=C(NCc1ccc(Cl)cc1)C(=O)NCC1OCCN1S(=O)(=O)c1cc(F)ccc1F (configuration not stated) | -38 | i | i | i | i | i
CCN(CC(=O)NCc1ccc(Cl)cc1)C(=O)c1ccc(C#N)cc1 | -7 | i | i | i | i | i
OCCNc1nc(Nc2ccc(Br)cc2)nc2ccccc12 | 25 | i | i | i | -7* | i | TRPC4 spec 2=46%*;TRPC4 spec=-20%*;HEK293 MPD ctr 2-1=i;HEK293 MPD ctr-1=-181%*;TRPC6 block conf=i;TRPC6 act conf=i
Fc1cccc(NCc2cn3ccccc3n2)c1 | 2 | i | i | i | -5.5* | i | HEK293 MPD ctr-2=i;HEK293 MPD ctr 2-2=i;TRPC4/MOR mod=i;TRPC4/MOR inh 2=i;TRPC6 block conf=i;TRPC6 act conf=i
Cc1cccn2c(=O)c3cc(C(N)=S)c(=N)n(CCCN4CCOCC4)c3nc12 | 18 | i | i | i | i | i
COc1ccc([N+](=O)[O-])cc1NC(=O)C(C)N1CCCC1 (configuration not stated) | -2 | i | i | i | -6.1* | i | HEK293 MPD ctr-2=i;HEK293 MPD ctr 2-2=86%*;TRPC4/MOR mod=i;TRPC4/MOR inh 2=i;TRPC6 block conf=72%*;TRPC6 act conf=i
CC[N+](C)(C)CCN(Cc1ccc(Cl)cc1)c1ccccn1 | 10 | i | i | i | -6.4* | i | HEK293 MPD ctr-2=i;HEK293 MPD ctr 2-2=i;TRPC4/MOR mod=i;TRPC4/MOR inh 2=i;TRPC6 block conf=i;TRPC6 act conf=i
Cc1cccn2c(=O)c3cc(C#N)c(=N)n(CCCN4CCOCC4)c3nc12 | 4 | i | i | i | -8.6* | i | HEK293 MPD ctr-2=-84%*;HEK293 MPD ctr 2-2=118%*;TRPC4/MOR mod=-26%*;TRPC4/MOR inh 2=68%*;TRPC6 block conf=57%*;TRPC6 act conf=i
O=[N+]([O-])c1cccc(OCCCN2CCC(Cc3ccccc3)CC2)c1 | 28 | i | i | i | -7.1* | i | TRPC4 spec 2=16%*;TRPC4 spec=-12%*;HEK293 MPD ctr 2-1=i;HEK293 MPD ctr-1=-224%*;TRPC6 block conf=88%*;TRPC6 act conf=i
COc1ccc(N2CCN(Cc3csc(C)c3-c3ccc(C)cc3)CC2)cc1 | 5 | i | i | i | i | i
Cc1ccc(/C=C2\SC(N3CCCC3)=NC2=O)cc1 | -21 | i | i | i | i | i
CN1CCN(Cc2nc3ccccc3c(=O)n2CC#N)CC1 | 7 | i | i | i | -6.9* | i | TRPC4 spec 2=i;TRPC4 spec=i;HEK293 MPD ctr 2-1=i;HEK293 MPD ctr-1=i;TRPC6 block conf=i;TRPC6 act conf=i
CCCCn1c(N)c(N(CC(C)C)C(=O)c2c(CC)noc2C)c(=O)[nH]c1=O | . | i | i | i | i | i
O=C(CCSCc1cccc(F)c1)NCCc1ccccc1 | -17 | i | i | i | i | i
COc1cccc(CN2C(=O)C(C)N(C(=O)c3ccccc3)c3ccccc32)c1 (configuration not stated) | -33 | i | i | i | i | i
Cc1ccccc1OCC(=O)NCCC1=CCCCC1 | -22 | i | i | i | -5.7* | i | HEK293 MPD ctr-2=i;HEK293 MPD ctr 2-2=i;TRPC4/MOR mod=14%*;TRPC4/MOR inh 2=i;TRPC6 block conf=i;TRPC6 act conf=i
